Measurements of several laboratories.
Compare with care: the assays were run in different laboratories.
Cell line: MCF7
Effect on: cell growth or viability

| Compound | method | concentration | time | measurement | value |
| --- | --- | --- | --- | --- | --- |
| COc1ccc(C(=O)/C=C/c2c(F)cccc2Cl)cc1S(N)(=O)=O | SRB | 10 µM |  | inhibition | 105% |
| Cc1ccc2nc(-c3ccc4c(c3)OCO4)[nH]c2c1 | MTT |  | 48 h | IC50 | > 100 µM |
| COc1cc(CNC(=O)C[C@H](C)CCC=C(C)C)ccc1OCc1cn(-c2ccc(Cl)cc2)nn1 | SRB | 10 µM |  | inhibition | 34% |
| C[C@]12CC[C@@H]3c4ccc(O)cc4CC[C@H]3[C@@H]1CC[C@@H]2O | ATP luminescence |  | 72 h | EC90 | 53.5 µM |
| CCOc1cc(-c2nc3ccccc3[nH]2)ccc1O | MTT |  | 48 h | IC50 | 59.2 µM |
| COc1cccc2c1C(=O)c1c(O)c3c(c(O)c1C2=O)C[C@@](O)(C(=O)CO)C[C@@H]3O[C@H]1C[C@H](N)[C@H](O)[C@H](C)O1 | MTT |  |  | TGI | 0.21 µM |
| Cc1ccc2nc(-c3ccco3)[nH]c2c1 | MTT |  | 48 h | IC50 | > 100 µM |
| COc1ccc(C(=O)/C=C/c2cccc(Br)c2)cc1S(N)(=O)=O | SRB | 10 µM |  | inhibition | 177% |
| CC/C(=C(\c1ccccc1)c1ccc(OCCN(C)C)cc1)c1ccccc1 | ATP luminescence |  | 72 h | EC90 | 32.2 µM |
| CC(=O)O[C@H]1C(=O)[C@@]2(C)[C@H]([C@H](OC(=O)c3ccccc3)[C@]3(O)C[C@H](OC(=O)[C@H](O)[C@@H](NC(=O)c4ccccc4)c4ccccc4)C(C)=C1C3(C)C)[C@]1(OC(C)=O)CO[C@@H]1C[C@@H]2O | MTT |  | 48 h | IC50 | 2.35 µM |
| COc1ccc(C(=O)/C=C/c2ccc3c(c2)OC(F)(F)O3)cc1S(N)(=O)=O | SRB | 10 µM |  | inhibition | 7% |
| COc1cc(C(CC(N)=O)NCCc2ccc(O)c(O)c2)ccc1O (stereo not drawn) | MTT |  |  | TGI | 52 µM |
| COc1ccc(C(=O)/C=C/c2ccccc2Cl)cc1S(N)(=O)=O | SRB | 10 µM |  | inhibition | 4% |
| Cc1ccc2nc(-c3ccc([N+](=O)[O-])cc3)[nH]c2c1 | MTT |  | 48 h | IC50 | 10.5 µM |
| COc1ccc(C(=O)/C=C/c2ccc3ccccc3c2)cc1S(N)(=O)=O | SRB | 10 µM |  | inhibition | 175% |
| CCCCCCCCCCCCNC(=S)NCCCC[C@H](NS(C)(=O)=O)C(=O)N[C@H](C)C(=O)N[C@@H](CCCNC(=N)N)C(=O)N1CCOCC1 | MTT |  | 72 h | EC50 | 64.7 to 93.7 µM |
| COc1ccc(-c2c(Cc3ccccc3)[nH]c(=NC(=O)c3ccccc3F)n2C)cc1 |  |  |  | EC50 | 1.4 µM |
| c1ccc2[nH]c(-c3ccncc3)nc2c1 | MTT |  | 48 h | IC50 | > 100 µM |
| CCCCCCCCCCCCNC(=S)NCCCC[C@H](NS(C)(=O)=O)C(=O)N[C@@H](C)C(=O)N[C@@H](CCCNC(=N)N)C(N)=O | MTT |  | 72 h | EC50 | 63.7 to 84.3 µM |
| Clc1ccc(-c2nc3ccccc3[nH]2)c(Cl)c1 | MTT |  | 48 h | IC50 | 55.8 µM |
| CCCCCCCCCCCCNC(=O)NCCCC[C@H](NS(C)(=O)=O)C(=O)N[C@H](C)C(=O)N[C@@H](CCCNC(=N)N)C(N)=O | MTT |  | 72 h | EC50 | 69.2 to 78.9 µM |
| CC(C)c1cnn2c(NCc3ccccc3)cc(NC[C@H]3CCNC[C@@H]3O)nc12 |  | 0.1 µM | 9 days | inhibition | ~50% |
| Cc1ccc2nc(-c3ccc(Cl)cc3)n(Cc3ccccc3Cl)c2c1 | MTT |  |  | IC50 | 59.8 µM |
| COc1cc(C(CC(C)=O)NCCc2ccc(O)c(O)c2)ccc1O (stereo not drawn) | MTT |  |  | TGI | 46.2 µM |
| COc1ccc(C(=O)/C=C/c2ccccc2Br)cc1S(N)(=O)=O | SRB | 10 µM |  | inhibition | 171% |
| COc1cc(C(CC(=O)c2ccc(C(C)(C)C)cc2)NCCc2ccc(O)c(O)c2)ccc1O (stereo not drawn) | MTT |  |  | TGI | 4.24 µM |
| COc1ccccc1/C=C/C(=O)c1ccc(OC)c(S(N)(=O)=O)c1 | SRB | 10 µM |  | inhibition | 92% |
